According to ChEMBL document CHEMBL5331144, “Design, Synthesis, and Biological Evaluation of 2-Hydroxy-4-phenylthiophene-3-carbonitrile as PD-L1 Antagonist and Its Comparison to Available Small Molecular PD-L1 Inhibitors” (J Med Chem, 2023):
Calls of active or inactive are those of the source. No cut-off for these calls is given here.

Experiments:
Jurkat = assay: Cytotoxicity against human Jurkat T cells overexpressing PD-1 with luciferase reporter under the control of NFAT promoter at higher concentration incubated for 48 hrs by redox dye mix based analysis; assay type: toxicity, cell-based
How it was run: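 Jurkat PD-1 effector cells (PD-1 overexpressing, luciferase reporter under NFAT promoter), 5000 cells/well, grown in RPMI 1640 with 10% FBS and 2 mM L-glutamine. Exposed 48 h to increasing compound concentrations, with DMSO held constant; DMSO alone as control. Values are mean ± SD of at least three independent experiments.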

[1] = Ex vivo drug localization in peripheral part of formalin fixed paraffin embedded tumor of human NCI-H358 cells expressing PD-L1 by immunohistochemistry staining based analysis; assay type: ADME, tissue-based, Neoplasm
How it was run: (§1)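 FFPE xenograft tumours (ES2 or H358, PD-L1+/– knockout pairs) cut to 4 μm, deparaffinized at 60 °C with xylene, rehydrated, citrate pH 6.0 heat retrieval. Autoradiography: 30 min incubation with freshly formulated 18F-tracer at 0.2 MBq/mL, washed with cold PBS and water, dried, phosphor-plate exposure and quantification. Adjacent sections stained by IHC with anti-PD-L1 (5 μg/mL, clone 28-8, 60 min), DAB, hematoxylin counterstain.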

[2] = Ex vivo biodistribution in formalin fixed paraffin embedded tumor of human NCI-H358 cells expressing PD-L1 by immunohistochemistry staining based analysis relative to control; assay type: ADME, Neoplasm; how it was run: as §1
[3] = Ex vivo biodistribution in formalin fixed paraffin embedded tumor of human ES2 cells expressing PD-L1 by immunohistochemistry staining based analysis relative to control; assay type: ADME, Neoplasm; details: es-2; how it was run: as §1
[4] = Ex vivo biodistribution in snap-frozen human tonsils overexpressing PD-L1 by autoradiography; assay type: ADME, Tonsil
How it was run: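 Snap-frozen human tonsil sections, 10 min cold acetone, then 30 min incubation with freshly formulated 18F-tracer at 0.2 MBq/mL. Washed twice with cold PBS and once with water, dried, exposed to phosphor plates and quantified by phosphor imaging.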

[5] = target: Programmed cell death protein 1/Programmed cell death 1 ligand 1 (Homo sapiens) (UniProt Q15116+Q9NZQ7); assay: Inhibition of human PD-1/PD-L1 interaction assessed as induction of PD-L1 dimerization at 1:1 molar ratio by 1H-15N HMQC NMR analysis; assay type: protein-complex assay
How it was run: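 Recombinant human PD-L1 (residues 18–134), expressed in E. coli BL21(DE3), refolded and purified by SEC in PBS pH 7.4. 1D and 2D NMR spectra recorded for apo protein and with ligand at 1:1 molar ratio.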

Row | Drug uptake [1] | Drug uptake [2] [%] | Drug uptake [3] | Drug uptake [4] | Compound | Activity (Jurkat) | inhibition [5]
1 | – | – | – | – | Cc1c(COc2cc(OCc3cccc(C#N)c3)c(CN3C[C@@H](F)C[C@@H]3C(=O)O)cc2Cl)cccc1-c1ccc2c(c1)OCCO2 | Toxic | –
2 | Active | 40 | Not Active | Active | N#Cc1c(-c2ccc([18F])cc2)csc1OCc1ccc(CN)cc1 | – | –
3 | Active | 40 | – | Active | Cc1c(COc2cc(OCc3cccc(C#N)c3)c(CN3C[C@@H]([18F])C[C@@H]3C(=O)O)cc2Cl)cccc1-c1ccc2c(c1)OCCO2 | – | –
4 | – | – | – | – | Cc1c(COc2cc(OCc3cccc(C#N)c3)c(CN3C[C@H](O)C[C@@H]3C(=O)O)cc2Cl)cccc1-c1ccc2c(c1)OCCO2 | Toxic | Active
5 | – | – | – | – | N#Cc1c(-c2ccc(F)cc2)csc1OCc1ccc(CN)cc1 | Toxic | Active
